ChEMBL document CHEMBL1126647, “Fluorine-18-labeled progestin ketals: synthesis and target tissue uptake selectivity of potential imaging agents for receptor-positive breast tumors” (J Med Chem, 1993)

Columns and labels:
[1] = molecular target: T1, Progesterone receptor (Rattus norvegicus) (UniProt Q63449); test: Tissue distribution in kidney 1 hr after [18F]4 injection into estrogen-primed immature rats at normal dose; assay type: functional, tissue-based
T1 sequence (whole entry): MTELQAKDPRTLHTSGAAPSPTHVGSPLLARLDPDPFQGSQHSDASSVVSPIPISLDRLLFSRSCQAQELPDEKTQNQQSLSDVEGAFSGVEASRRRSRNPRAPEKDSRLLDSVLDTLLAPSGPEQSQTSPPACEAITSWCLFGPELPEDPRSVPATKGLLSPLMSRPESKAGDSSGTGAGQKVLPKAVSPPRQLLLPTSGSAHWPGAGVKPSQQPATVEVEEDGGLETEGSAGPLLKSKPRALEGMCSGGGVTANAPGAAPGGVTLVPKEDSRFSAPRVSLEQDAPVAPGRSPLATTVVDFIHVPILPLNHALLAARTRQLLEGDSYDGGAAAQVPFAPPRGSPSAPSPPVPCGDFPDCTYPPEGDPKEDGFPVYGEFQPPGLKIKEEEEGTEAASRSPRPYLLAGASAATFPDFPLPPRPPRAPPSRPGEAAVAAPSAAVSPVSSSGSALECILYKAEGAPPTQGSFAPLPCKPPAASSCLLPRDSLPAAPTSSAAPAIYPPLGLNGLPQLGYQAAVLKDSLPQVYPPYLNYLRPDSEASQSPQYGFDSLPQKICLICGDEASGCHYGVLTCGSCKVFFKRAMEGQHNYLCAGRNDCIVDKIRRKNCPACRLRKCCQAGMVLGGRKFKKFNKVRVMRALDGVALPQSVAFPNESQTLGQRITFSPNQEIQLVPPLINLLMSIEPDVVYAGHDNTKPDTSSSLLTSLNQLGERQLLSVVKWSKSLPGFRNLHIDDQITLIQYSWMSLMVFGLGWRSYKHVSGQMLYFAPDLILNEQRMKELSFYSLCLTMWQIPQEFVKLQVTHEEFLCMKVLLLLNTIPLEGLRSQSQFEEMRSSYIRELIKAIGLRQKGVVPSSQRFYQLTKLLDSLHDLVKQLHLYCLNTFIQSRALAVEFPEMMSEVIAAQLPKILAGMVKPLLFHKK
In short: (§1)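 Female Sprague-Dawley rats, 23 days old, primed with estradiol 5 μg s.c. in 20% ethanol/sunflower oil on two days and used 24 h later. Under ether, they received 51 μCi tracer (30 Ci/mmol) iv via the tail vein in 0.1 mL 10% ethanol/saline. Killed by decapitation at 1 h; tissues weighed and gamma-counted. Results as %ID/g or tissue ratios, mean ± SD, n = 5.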

[2] = molecular target: T1, Progesterone receptor (Rattus norvegicus); test: Tissue distribution in blood 1 hr after [18F]4 injection into estrogen-primed immature rats at low dose; assay type: functional, tissue-based
In short: (§2)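 Estrogen-primed immature female Sprague-Dawley rats (estradiol 5 μg s.c. daily ×2, used 24 h later) were given a reduced tracer dose of 30 μCi in 0.04 mL 10% ethanol/saline, tail vein iv, under ether. Decapitated at 1 h; organs weighed and gamma-counted. Results as %ID/g or uterus/tissue ratio, mean ± SD, n = 5.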

[3] = molecular target: T1, Progesterone receptor (Rattus norvegicus); test: Tissue distribution in muscle 1 hr after [18F]4 injection into estrogen-primed immature rats at normal dose; assay type: functional, tissue-based; in short: as §1
[4] = molecular target: T1, Progesterone receptor (Rattus norvegicus); test: Tissue distribution in lung 1 hr after [18F]4 injection into estrogen-primed immature rats at low dose; assay type: functional, tissue-based; in short: as §2
[5] = molecular target: T2, Mineralocorticoid receptor (Rattus norvegicus) (UniProt P22199); test: Relative binding affinity (RBA) for mineralocorticoid receptor compared to aldosterone
T2 sequence (whole entry): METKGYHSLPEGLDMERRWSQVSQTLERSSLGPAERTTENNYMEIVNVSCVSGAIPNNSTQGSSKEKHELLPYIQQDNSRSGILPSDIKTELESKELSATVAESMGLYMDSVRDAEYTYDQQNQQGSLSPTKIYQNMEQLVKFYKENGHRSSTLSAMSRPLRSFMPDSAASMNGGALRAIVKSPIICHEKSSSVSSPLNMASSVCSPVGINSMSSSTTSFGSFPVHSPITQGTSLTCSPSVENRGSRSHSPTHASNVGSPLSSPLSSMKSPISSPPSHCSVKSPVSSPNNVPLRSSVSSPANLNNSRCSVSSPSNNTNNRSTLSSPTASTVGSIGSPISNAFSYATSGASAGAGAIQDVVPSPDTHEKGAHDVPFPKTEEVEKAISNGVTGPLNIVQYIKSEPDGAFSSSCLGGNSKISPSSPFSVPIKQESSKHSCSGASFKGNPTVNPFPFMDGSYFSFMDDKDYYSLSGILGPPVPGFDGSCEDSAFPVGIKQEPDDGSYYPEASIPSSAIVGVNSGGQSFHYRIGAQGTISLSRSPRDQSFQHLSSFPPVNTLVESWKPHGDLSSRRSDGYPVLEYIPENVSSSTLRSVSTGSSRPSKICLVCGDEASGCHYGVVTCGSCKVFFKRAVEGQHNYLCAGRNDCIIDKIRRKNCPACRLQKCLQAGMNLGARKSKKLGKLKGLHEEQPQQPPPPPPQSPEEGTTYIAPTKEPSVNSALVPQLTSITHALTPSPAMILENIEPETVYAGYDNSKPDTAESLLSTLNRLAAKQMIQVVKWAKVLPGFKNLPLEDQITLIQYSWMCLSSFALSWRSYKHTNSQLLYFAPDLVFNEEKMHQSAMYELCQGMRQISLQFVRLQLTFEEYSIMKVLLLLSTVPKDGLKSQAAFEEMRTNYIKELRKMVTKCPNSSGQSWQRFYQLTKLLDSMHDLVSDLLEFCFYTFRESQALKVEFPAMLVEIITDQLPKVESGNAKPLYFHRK

[6] = molecular target: T1, Progesterone receptor (Rattus norvegicus); test: Tissue distribution in brain 1 hr after [18F]4 injection into estrogen-primed immature rats at normal dose; assay type: functional, tissue-based; in short: as §1
[7] = molecular target: T1, Progesterone receptor (Rattus norvegicus); test: Tissue distribution in liver 1 hr after [18F]4 injection into estrogen-primed immature rats at low dose; assay type: functional, tissue-based; in short: as §2
[8] = molecular target: T1, Progesterone receptor (Rattus norvegicus); test: Tissue distribution in blood 1 hr after [18F]4 injection into estrogen-primed immature rats at normal dose; assay type: functional, tissue-based; in short: as §1
[9] = molecular target: T1, Progesterone receptor (Rattus norvegicus); test: Tissue distribution in kidney 1 hr after [18F]4 injection into estrogen-primed immature rats at low dose; assay type: functional, tissue-based; in short: as §2
[10] = molecular target: T1, Progesterone receptor (Rattus norvegicus); test: Tissue distribution in fat 3 hr after [18F]4 injection into estrogen-primed immature rats; assay type: functional, tissue-based; details: Adipose tissue
In short: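 Immature female Sprague-Dawley rats, estradiol-primed (5 μg s.c. in 20% ethanol/sunflower oil, two successive days, used 24 h later). Tracer (30 Ci/mmol) in 10% ethanol/saline was injected iv into the tail vein under ether anesthesia. Animals were decapitated 3 h postinjection; organs weighed and gamma-counted. %ID/g, mean ± SD, n = 5.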

[11] = molecular target: T1, Progesterone receptor (Rattus norvegicus); test: Tissue distribution in bone 1 hr after [18F]4 injection into estrogen-primed immature rats at low dose; assay type: functional, tissue-based; details: Bone element; in short: as §2
[12] = molecular target: T1, Progesterone receptor (Rattus norvegicus); test: Tissue distribution in uterus 1 hr after [18F]4 injection into estrogen-primed immature rats at normal dose; assay type: functional, tissue-based; in short: as §1
[13] = molecular target: T1, Progesterone receptor (Rattus norvegicus); test: Tissue distribution in lung 1 hr after [18F]4 injection into estrogen-primed immature rats at normal dose; assay type: functional, tissue-based; in short: as §1
[14] = molecular target: T1, Progesterone receptor (Rattus norvegicus); test: Tissue distribution in fat 1 hr after [18F]4 injection into estrogen-primed immature rats at normal dose; assay type: functional, tissue-based; details: Adipose tissue; in short: as §1
[15] = molecular target: T1, Progesterone receptor (Rattus norvegicus); test: Tissue distribution in ovaries 1 hr after [18F]4 injection into estrogen-primed immature rats at low dose; assay type: functional, tissue-based; details: Female gonad; in short: as §2

Injected dose/g [1] [%]	Injected dose/g [2] [%]	Injected dose/g [3] [%]	Injected dose/g [4] [%]	relative binding affinity (RBA) [5]	Injected dose/g [6] [%]	Injected dose/g [7] [%]	Injected dose/g [8] [%]	Injected dose/g [9] [%]	Injected dose/g [10] [%]	Injected dose/g [11] [%]	Injected dose/g [12] [%]	Injected dose/g [13] [%]	Injected dose/g [14] [%]	Injected dose/g [15] [%]	SMILES
2.18	0.52	0.82	1.46	6	0.56	3.62	0.47	2.27	5.06	1.77	3.08	1.3	5.76	3.68	CC(=O)[C@@]12O[C@](C)(c3ccc(F)cc3)O[C@@H]1CC1C3CCC4=CC(=O)CC[C@]4(C)C3CC[C@@]12C (stereo not given in full)
1.42	0.28	0.44	0.72	140	0.34	3.93	0.26	1.57	1.64	0.68	3.65	0.6	3.53	2.66	C[C@@]1(c2ccc(F)cc2)O[C@@H]2CC3C4CCC5=CC(=O)CC[C@@H]5C4CC[C@]3(C)[C@]2(C(=O)CO)O1 (stereo not given in full)
